In ChEMBL document CHEMBL1135533, “Synthesis and in vitro studies of novel pyrimidinyl peptidomimetics as potential antimalarial therapeutic agents” (J Med Chem, 2002) one finds IC50 data, which are given here for six compounds.

In brackets after ≈: the same amount, converted by molar mass.

One test has as its system Colon cell line. Put plainly: In vitro inhibition of cell growth in human colon cell line. Format: functional, cell-based. In a few lines: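 SW620 colon cells grown and tested in RPMI-1640 with 10% FBS. Serially diluted compound was placed in wells, cells were seeded straight onto it, and solvent blanks were included. After 72 h, cells were fixed with cold TCA (10% final) for 1 h at 4 °C, stained 30 min with 0.4% SRB in 1% acetic acid, and bound dye was solubilized in 10 mM Tris base, pH 10.5.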

For the next test, the system named is Neuronal cell line. Put plainly: In vitro inhibition of cell growth in human neuronal cell line. Type of test: functional, cell-based.
Test [1] concerns Plasmodium falciparum. Put plainly: Inhibitory activity against chloroquine-sensitive Plasmodium falciparum D6 (CDC/Sierra Leone I). Format: functional, organism-based. In a few lines: (§1)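 Drug stocks in DMSO, diluted 400-fold into RPMI 1640 with 25 mM Hepes, 32 mM NaHCO3 and 10% Albumax I, then 2-fold serial dilutions (over 11 concentrations). Parasites exposed 48 h at 37 °C under 5% O2/5% CO2/90% N2, then [3H]hypoxanthine added for a further 18 h. Uptake counted by scintillation; IC50 from nonlinear regression logistic dose-response fit.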

Test [2] relates to Plasmodium falciparum. Put plainly: Inhibitory activity against chloroquine-resistant Plasmodium falciparum W-2 Indochina III. Format: functional, organism-based. A digest of the protocol:
as §1

Consider `COC(=O)/C(=C/Cn1c(-c2ccccc2)ncc(NC(=O)OCc2ccccc2)c1=O)COC(=O)c1ccc([N+](=O)[O-])cc1`, for which the IC50 with Colon cell line turned out to be 7.6 µg/mL (≈ 12.7 µM); in the test with Neuronal cell line it was 1.75 µg/mL (≈ 2.92 µM); in the test on Plasmodium falciparum [1], 0.024 µg/mL (≈ 0.0401 µM); with Plasmodium falciparum [2] it was 0.024 µg/mL (≈ 0.0401 µM).

With `COC(=O)/C(=C/[C@H](C)NC(=O)Cn1c(-c2ccccc2)ncc(NC(=O)OCc2ccccc2)c1=O)COC(C)=O`, the IC50 with Colon cell line stood at 1.6 µg/mL (≈ 2.84 µM); in the test with Neuronal cell line it was 1.1 µg/mL (≈ 1.96 µM); in the test on Plasmodium falciparum [1], 0.009 µg/mL (≈ 0.016 µM); in the test on Plasmodium falciparum [2] it was 0.01 µg/mL (≈ 0.0178 µM).

`COC(=O)/C(=C/Cn1c(-c2ccccc2)ncc(NC(=O)OCc2ccccc2)c1=O)CO`: the IC50 with Colon cell line is over 50 µg/mL; in the test with Neuronal cell line, 0.95 µg/mL (≈ 2.11 µM); in the test with Plasmodium falciparum [1] it was 0.016 µg/mL (≈ 0.0356 µM); with Plasmodium falciparum [2], 0.017 µg/mL (≈ 0.0378 µM).

`COC(=O)/C(=C/Cn1c(-c2ccccc2)ncc(NC(=O)N2CCN(C(C)=O)CC2)c1=O)COC(C)=O`: the IC50 in the test with Colon cell line was over 50 µg/mL; in the test with Neuronal cell line it was 13.8 µg/mL (≈ 27 µM); in the test on Plasmodium falciparum [1], 0.017 µg/mL (≈ 0.0332 µM); in the test with Plasmodium falciparum [2] it was 0.018 µg/mL (≈ 0.0352 µM).

On to `COC(=O)/C(=C/Cn1c(-c2ccccc2)ncc(NC(=O)OCc2ccccc2)c1=O)COC(C)=O`, for which the 50% inhibitory concentration (IC50) in the test on Colon cell line is over 50 µg/mL; in the test on Neuronal cell line, 0.92 µg/mL (≈ 1.87 µM); in the test with Plasmodium falciparum [1], 0.017 µg/mL (≈ 0.0346 µM); in the test with Plasmodium falciparum [2], 0.017 µg/mL (≈ 0.0346 µM).

`COC(=O)/C(=C/Cn1c(-c2ccccc2)ncc(NC(=O)OCc2ccccc2)c1=O)COC(=O)c1ccccc1`: the IC50 in the test on Colon cell line was 13.5 µg/mL (≈ 24.4 µM); in the test on Neuronal cell line, 2.6 µg/mL (≈ 4.7 µM); in the test on Plasmodium falciparum [1], 0.027 µg/mL (≈ 0.0488 µM); with Plasmodium falciparum [2] it was 0.028 µg/mL (≈ 0.0506 µM).

The term IC50 denotes the concentration that gives 50% inhibition.
